T1: Catechol O-methyltransferase (Rattus norvegicus) (UniProt P22734)
T1 sequence (whole entry): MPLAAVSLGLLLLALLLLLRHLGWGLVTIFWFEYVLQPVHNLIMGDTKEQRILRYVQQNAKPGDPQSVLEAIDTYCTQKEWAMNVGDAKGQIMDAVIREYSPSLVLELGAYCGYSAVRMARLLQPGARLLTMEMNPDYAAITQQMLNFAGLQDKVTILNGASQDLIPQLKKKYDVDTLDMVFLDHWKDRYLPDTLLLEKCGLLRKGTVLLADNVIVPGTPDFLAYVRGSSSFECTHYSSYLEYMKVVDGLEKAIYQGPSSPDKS


Tests used:
[1] = target: T1, Catechol O-methyltransferase (Rattus norvegicus); assay: Competitive inhibition of Sprague-Dawley rat liver COMT assessed as inhibition of methyl group transformation from SAM to DL-epinephrine-7-14C after 10 mins by scintillation spectrophotometric analysis
In short: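 Partially purified rat liver COMT (calcium phosphate stage). SAM 1.0 mM as methyl donor, Epi-14C 0.05 μCi, epinephrine varied 54-404 μM, 10 min, stopped with borate pH 10.0. Radiolabeled metanephrine and paranephrine extracted with toluene-isoamyl alcohol (3:2) and counted. Reciprocal velocity vs reciprocal epinephrine plots give the inhibition pattern; Ki by Cleland's procedure.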

Mus musculus = assay: Induction of DL-norepinephrine-7-3H release from ARS HA(ICR)f outbred Swiss albino mouse heart assessed as remaining level at 10 mg/kg, sc after 2 hrs relative to control; assay type: functional; conditions: route subcutaneous
In short: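 Mice (about 20 g) given 1.0 nmol (5 μCi) Norepi-3H iv by tail vein in isotonic NaCl with heparin. Compound 10 mg/kg sc 1 hr later; saline-injected controls. Hearts removed, homogenized in 10 vol 0.4 N HClO4 and centrifuged; tritium in the supernatant counted. Expressed as % of control, mean of duplicate determinations with five mice each.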

[2] = substrate: CN1Cc2cc(O)c(O)cc2C(C)(C)C1; assay: (§1) Activity of Sprague-Dawley rat liver COMT using [14CH3]-SAM as methyl group donor after 10 mins by scintillation spectrophotometric analysis
In short: (§2)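 Rat liver COMT (male Sprague-Dawley, 180-200 g) purified through the calcium phosphate stage, approx 50-fold. Test catechol at 50-500 μM as substrate, SAM 1.0 mM with SAM-14CH3 0.05 μCi, 10 min incubation, stopped with borate buffer pH 10.0. O-methylated product extracted into toluene-isoamyl alcohol (3:2) and counted. Km and Vmax from double-reciprocal plots using Cleland's equations.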

[3] = substrate: CNC[C@H](O)c1ccc(O)c(O)c1; assay: as §1; in short: as §2
[4] = substrate: CN1CCc2cc(O)c(O)cc2C1; assay: as §1; in short: as §2
[5] = substrate: Oc1cc2c(cc1O)CNCC2; assay: as §1; in short: as §2
[6] = substrate: CC1(C)CNCc2cc(O)c(O)cc21; assay: as §1; in short: as §2
[7] = substrate: CC1CN(C)Cc2cc(O)c(O)cc21; assay: as §1; in short: as §2

Molecule | Kis [1] | Activity (Mus musculus) | other results
Br.CN1CCc2cc(O)c(O)cc2C1 | 152 µM | 104% | 
Br.CC1CN(C)Cc2cc(O)c(O)cc21 (centres undefined) | 101 µM | 107% | 
Br.CC1(C)CNCc2cc(O)c(O)cc21 | 259 µM | 103% | 
Br.Oc1cc2c(cc1O)CNCC2 | 196 µM | 63% | 
C[N+]1(C)CCc2cc(O)c(O)cc2C1.[Br-] | 191 µM | 43% | 
Br.CN1Cc2cc(O)c(O)cc2C(C)(C)C1 | 187 µM | 115% | 
Catechol O-methyltransferase (Rattus norvegicus), P22734 (protein) MPLAAVSLGLLLLALLLLLRHLGWGLVTIFWFEYVLQPVHNLIMGDTKEQRILRYVQQNAKPGDPQSVLEAIDTYCTQKEWAMNVGDAKGQIMDAVIREYSPSLVLELGAYCGYSAVRMARLLQPGARLLTMEMNPDYAAITQQMLNFAGLQDKVTILNGASQDLIPQLKKKYDVDTLDMVFLDHWKDRYLPDTLLLEKCGLLRKGTVLLADNVIVPGTPDFLAYVRGSSSFECTHYSSYLEYMKVVDGLEKAIYQGPSSPDKS |  |  | Km [2]: 410 µM; Vmax [2]: 12.1 nmol/mg/min; Km [3]: 398 µM; Vmax [3]: 19.8 nmol/mg/min; Km [4]: 670 µM; Vmax [4]: 18.5 nmol/mg/min; Km [5]: 540 µM; Vmax [5]: 15.5 nmol/mg/min; Km [6]: 310 µM; Vmax [6]: 17.4 nmol/mg/min; Km [7]: 754 µM; Vmax [7]: 21.2 nmol/mg/min
